What was measured:
Format in all cases: functional, cell-based
P388 = assay: Cytotoxicity against mouse P388 cells after 72 hrs by MTT assay; conditions: P388, 72 h
In short: (§1)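 Cells grown in RPMI-1640 with 10% FBS, 5% CO2/95% air, 37 °C; plated at 5 × 10^4 cells/mL, preincubated 24 h, then compounds added in DMSO at several concentrations for 72 h. MTT (5 mg/mL) added for 4 h, medium replaced by DMSO to dissolve formazan, absorbance read at 570 nm; IC50 values reported.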

A549 = assay: Cytotoxicity against human A549 cells after 72 hrs by MTT assay; conditions: A549, 72 h; in short: as §1
HL-60 = assay: Cytotoxicity against human HL60 cells after 72 hrs by MTT assay; conditions: HL-60, 72 h; in short: as §1
Bel-7402 = assay: Cytotoxicity against human BEL-7402 cells after 72 hrs by MTT assay; conditions: Bel-7402, 72 h; in short: as §1

Compound	IC50 (P388) [µM]	IC50 (A549) [µM]	IC50 (HL-60) [µM]	IC50 (Bel-7402) [µM]
CC1=C(C)[C@H]2[C@H](Cc3ccccc3)NC(=O)[C@@]2(O)[C@@H](/C=C/C[C@H](C)C(=O)[C@H](C)O)[C@@H]1O [CYTOCHALASIN Z13]	67	76	80	88
C=C1[C@@H](C)[C@H]2[C@H](Cc3ccccc3)NC(=O)[C@@]2(O)[C@@H](/C=C/C[C@H](C)C(=O)[C@H](C)O)[C@@H]1O [CYTOCHALASIN Z11]	69	4.3	45	> 100
C/C1=C/CC(=O)O[C@@]23C(=O)N[C@@H](Cc4ccc(O)cc4)[C@@H]2[C@H](C)[C@@]2(C)O[C@H]2[C@@H]3/C=C/C[C@H](C)C1=O	79	96	66	94
CC(=O)[C@H](O)[C@@H](C)C/C=C/[C@H]1[C@H](O)C(C)=C(C)[C@H]2[C@H](Cc3ccccc3)NC(=O)[C@@]12O [CYTOCHALASIN Z15]	> 100	> 100	> 100	> 100
C=C1[C@@H](C)[C@H]2[C@H](Cc3ccccc3)NC(=O)[C@@]2(O)[C@@H](/C=C/C[C@H](C)[C@@H](O)[C@@H](C)O)[C@@H]1O [CYTOCHALASIN Z10]	> 100	9.6	69	> 100
CC1=C(C)[C@H]2[C@H](Cc3ccccc3)NC(=O)[C@@]2(O)[C@@H](/C=C/C[C@H](C)[C@@H](O)[C@@H](C)O)[C@@H]1O [CYTOCHALASIN Z12]	> 100	92	89	> 100
CC(=O)[C@@H](O)[C@@H](C)C/C=C/[C@H]1[C@H](O)C(C)=C(C)[C@H]2[C@H](Cc3ccccc3)NC(=O)[C@@]12O [CYTOCHALASIN Z14]	> 100	> 100	> 100	> 100

From ChEMBL document CHEMBL1157416, “Novel open-chain cytochalsins from the marine-derived fungus Spicaria elegans” (J Nat Prod, 2008)
